Bioassay records (PubChem BioAssay)
m-calpain inh = inhibitors of pig calpain II, primary screen, biochemical, fluorogenic peptide substrate, 1536-well. AID 1236, 2008. hit rate 0.37% among 220,000. purified calpain II, 30 min. inhibition, % at 16 µM;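 active = inhibition above about 50%, limit read from the data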
FXIIa inh 1536 = human FXIIa protease inhibitors, primary screen, biochemical, 1536-well; Coagulation factor XII (Homo sapiens), P00748; purified FXIIa, Boc-QGR-AMC fluorogenic substrate, 2 h; inhibition, % at 5 µM; hit rate 0.3% among 220,000; in the data active = inhibition above about 40%
thrombin 1536 = human alpha-thrombin inhibitors, primary screen, counter-screen for coagulation protease inhibitor project, biochemical, 1536-well, fluorogenic AMC substrate | Prothrombin (Homo sapiens), P00734 | Boc-VPR-AMC fluorogenic substrate cleavage | inhibition, % at 5 µM | hit rate 0.26% among 220,000 | AID 1046, 2008;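 active = inhibition at or above 40%; inactive = inhibition below 40%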
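System: human alpha-thrombin protein; Compound dosing: one concentration per compound, 5 µM, with 0.2% DMSO; Timing: reaction at room temperature; Technique: AMC fluorescence, 355/460 nm; Controls: enzyme without compound as high, wells lacking enzyme as low.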
KLK5 inh = human KLK5 protease inhibitors, primary screen, biochemical, 1536-well. Kallikrein-5 (Homo sapiens), Q9Y337. inhibition, % at 5 µM. hit rate 0.59% among 210,000. recombinant hK5, fluorogenic AMC substrate cleavage;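 active = inhibition of 40% or more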
Target sequence (Q9Y337 67-293 limits assumed): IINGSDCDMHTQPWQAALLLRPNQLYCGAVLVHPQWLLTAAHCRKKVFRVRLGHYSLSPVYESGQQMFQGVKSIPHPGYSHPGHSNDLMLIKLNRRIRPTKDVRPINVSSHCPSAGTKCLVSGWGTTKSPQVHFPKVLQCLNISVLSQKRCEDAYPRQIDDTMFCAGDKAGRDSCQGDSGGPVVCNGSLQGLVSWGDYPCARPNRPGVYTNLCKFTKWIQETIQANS
FXIa inh 1536 = human FXIa protease inhibitors, primary screen, biochemical, 1536-well; inhibition, % at 5 µM; hit rate 0.14% among 220,000; purified FXIa, Boc-Glu-Ala-Arg-AMC fluorogenic substrate; Coagulation factor XI (Homo sapiens), P03951;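 active = inhibition of at least 40%; inactive = inhibition below 40%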;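 note: fluorescence of freed AMC excited at 355 nm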
Furin inh = human furin inhibitors, primary screen, biochemical, fluorescence intensity; P09958; purified furin, fluorogenic substrate cleavage; inhibition, % at 20 µM or 30 µM; hit rate 0.061% among 220,000; AID 463115, 2010; in the data active = inhibition above about 25%
Numbers stand for hits; – = inactive; · = no result shown. Only some compounds are listed: those with a hit (about 1.4% of all), similar ones and a draw of the others.

SMILES | m-calpain inh | FXIIa inh 1536 | thrombin 1536 | KLK5 inh | FXIa inh 1536 | Furin inh
Cc1noc(C)c1S(=O)(=O)N1CCC(C(=O)NCCC2=CCCCC2)CC1 | – | – | – | – | – | –
CC1CCCC(NC(=S)NC(=O)c2cncc(Br)c2)C1C (stereo unspecified) | – | – | – | – | – | –
CC(C)Cn1c(-c2csc3c2CCCC3)n[nH]c1=S | 50.4 | – | – | – | – | –
CN(C)c1ccc(C(=S)N2CCN(c3ccc([N+](=O)[O-])cc3)CC2)cc1 | – | 49 | – | – | 52 | –
O=C(CSc1ncnc2c1cnn2CCO)Nc1cccc(C(F)(F)F)c1 | – | – | – | – | – | –
CCOC(=O)c1c(/N=C/C2=C(O)CC(C)(C)CC2=O)sc2c1CCCC2 | – | – | – | – | – | –
Cc1cccc(NC(=O)Nc2ccc3c(c2)N(C)C(=O)CS3)n1 | – | – | – | 58 | – | –
COc1ccc(C(=O)NNC2=CC(=O)CC(C)(C)C2)cc1 | – | – | – | 49 | – | –
Cc1cc(C)c(NC(=O)COC(=O)Cc2ccsc2)c(C)c1 | 62 | – | – | – | – | –
O=[N+]([O-])c1ccc(NC(=S)NCCc2ccccc2)cc1 | – | – | – | – | – | –
CCCCS(=O)(=O)c1sc2nc3c(cc2c1N)CCCC3 | – | – | – | 42 | – | –
COc1cc(OC)cc(-c2n[nH]c(=S)n2-c2ccc3c(c2)OCCO3)c1 | – | · | 40.9 | – | – | –
Cc1nc(NC(=O)c2ccc([N+](=O)[O-])cc2Cl)sc1C(=O)N(C)C | – | – | – | – | – | –
Cc1ccc(N(CC(O)Cn2c3ccccc3c3ccccc32)S(C)(=O)=O)cc1 (stereo unspecified) | – | – | – | – | – | –
Cn1c(SCC(=O)N2c3ccccc3CCc3ccccc32)nnc1-c1cc2ccccc2cc1O | – | – | 101 | – | – | –
Cc1ccc(NC(=O)CSc2nnc(COc3ccc(C#N)cc3)n2-c2ccccc2)cc1C | – | – | – | 45 | – | –
CC1CCC2(CC1)NC(=S)N(C(C)(C)C)N2 (stereo unspecified) | – | – | – | 42.1 | – | –
O=[N+]([O-])c1cccc(-c2nnc(C3CC3)o2)c1 | – | – | – | – | – | –
Cc1noc(C)c1COc1ccc(C(=O)OCC(=O)NC23CC4CC(CC(C4)C2)C3)cc1 | – | – | – | – | – | –
CC(=O)Nc1ccc(NC(=O)CSc2ncnn2-c2ccccc2)cc1 | – | 42.7 | – | – | – | –
O=C(NCCN1C(=O)C2C3C=CC(C3)C2C1=O)Nc1ccccc1 (stereo unspecified) | – | 107 | – | – | – | –
COc1ccc(CC(=O)NCc2cn3ccsc3n2)cc1 | – | – | – | – | – | –
Cc1ccc(NC(=O)c2cc(NC(=O)c3ccco3)ccc2N2CCCCC2)cc1 | – | – | – | – | – | –
Cn1c(=O)[nH]c(=O)c2c1nc(N1CCOCC1)n2CC(O)COc1ccc2ccccc2c1 (stereo unspecified) | – | – | – | – | – | –
CC1=C(C(=O)OCc2ccccc2)C(c2cccs2)N2C(=O)CCSC2=N1 (stereo unspecified) | 61 | – | – | – | – | –
SMILES | m-calpain inh | FXIIa inh 1536 | thrombin 1536 | KLK5 inh | FXIa inh 1536 | Furin inh
O=C(c1cnn(C(=O)c2ccccc2)c1)c1ccccc1O | – | – | – | – | – | –
COC(=O)c1c(NC(=O)C(C)(C)C)csc1C | – | – | – | – | – | –
CCCCCNC1=CC(=O)CC(c2ccccc2)C1 (stereo unspecified) | – | – | – | – | – | –
O=C1CC(Nc2cc(=O)[nH]c(=O)[nH]2)C(=O)N1c1ccccc1Cl (stereo unspecified) | – | – | – | – | – | –
Cc1cc([N+](=O)[O-])nn1CCCC(=O)Nc1cc(Oc2ccccc2)cc([N+](=O)[O-])c1 | 56 | – | – | – | – | –
COc1ccccc1NC(=O)C1C2CCCCC21 (stereo unspecified) | – | – | 104 | 61 | – | –
CCOC(=O)c1c(-c2ccccc2)csc1NC(=O)CCN1CCOCC1 | – | – | – | – | – | –
NC(=O)N/N=C/C=C/c1ccccc1 | – | – | 42 | – | – | –
Nc1cc(=O)[nH]c(=O)n1Cc1ccccc1 | – | – | – | – | – | –
CCCN(CCC)C(=O)CC(c1ccccc1)c1cc(Br)ccc1O (stereo unspecified) | 73.6 | – | – | – | – | –
CN(C)CCCNC(=O)c1cc(C(=O)Cc2ccccc2)c[nH]1 | – | – | – | – | – | –
O=C(CS(=O)(=O)c1cn(Cc2ccc(Cl)cc2)c2ccccc12)N1CCCC1 | – | – | – | – | – | –
COc1ccc(CCNC(=O)c2ccc(N3CCCC3=O)cc2)cc1OC | – | – | – | – | – | 26
Cn1c(N)c(C(=O)COC(=O)C2CCCCC2)c(=O)n(C)c1=O | 89 | – | – | – | – | –
CCCCC(CCC(=O)O)(C(=O)OCC)c1csc(Nc2ccc(C)cc2)n1 (stereo unspecified) | – | – | – | – | – | –
COc1cc(-c2ccc(Nc3ccccc3C(=O)O)c(OC)c2)ccc1Nc1ccccc1C(=O)O | 55.4 | – | – | – | – | –
COc1cc(Cl)c(C)cc1NC(=O)CSC | – | 42.8 | – | – | – | –
CCOc1cccc(CNc2ccc(O)cc2)c1OCc1ccc(Cl)cc1Cl | 68 | – | – | – | – | –
O=C(CCCOc1ccccc1)Nc1ccc(S(=O)(=O)N2CCOCC2)cc1 | – | – | – | – | – | –
CN1C(=O)S/C(=C\c2ccccc2OCc2ccc(C(=O)O)cc2)C1=O | – | – | – | – | – | –
CCOC(=O)C1C(=O)CC(C)(O)C(C(=O)OCC)C1c1ccc(N(CC)CC)cc1 (stereo unspecified) | – | – | – | – | – | –
CCOC(=O)c1cnn(-c2ccccc2)c1NC(=O)c1ccc(C)cc1 | – | – | – | – | – | –
Cn1c(SCC(=O)c2ccc3c(c2)NC(=O)CO3)nc2ccccc21 | – | – | 53 | – | – | –
COc1ccc(C2CC(C(F)(F)F)n3nc(C(=O)Nc4ccc5c(c4)OCO5)cc3N2)cc1 (stereo unspecified) | – | 42.7 | – | – | – | –
Cc1c(NC(=O)c2ccc(Cl)s2)c(=O)n(-c2ccccc2)n1C | – | – | – | – | – | –
CCN(CC)CCn1c(SCC(=O)NCCC2=CCCCC2)nc2c(sc3ccccc32)c1=O | – | – | – | – | – | –
Cc1oc2c(c1C(=O)Nc1cccc3ccccc13)CCCC2 | 58 | – | – | – | – | –
Cc1ccc(NC(=O)CCNC(=O)c2ccco2)cc1 | – | – | – | – | – | –
Cc1cc(C)c(S(=O)(=O)c2ccccc2)c(OC(=O)c2ccc(Cl)cc2Cl)n1 | – | – | – | – | – | –
